Source: PubChem (several laboratories)
The sample as a whole holds a higher share of hits than the screen did.
Biofilm kill mix: clotrimazole potentiators killing C. albicans biofilm, primary screen, 4-compound mixtures. inhibition, % at 7.6 µM. actives 0.02% (n = 120,000). C. albicans biofilm persisters + clotrimazole, fluorescence viability; primary screen in compound mixtures of four per well;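 further: compounds exposed to preformed 24 h biofilms for 48 h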
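Test system: C. albicans CAF4-2 wild-type biofilms; buffer or medium: RPMI/MOPS medium, pH 7.0; schedule: 24 h biofilm formation, then 48 h compound exposure, 37 °C; detection: Alamar Blue fluorescence; measure: percent inhibition of biofilm viability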
Pf gamet viab: late stage P. falciparum gametocyte viability inhibitors, primary screen, ATP luminescence, HTS; P. falciparum stage V gametocytes, 24 h; inhibition, % at 10.9 µM; actives 0.065% (n = 150,000);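 active means inhibition above the mean plus 3 SD of compounds within the control limits, set per campaign, cut at about 38% in these data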
ROMK mod: ROMK potassium channel modulators, primary screen, cell-based, thallium flux, MLSMR library; Tet-inducible ROMK, thallium flux fluorescence; actives lie on both sides; B-score at 10 µM; AID 1918, 2009; actives 2% (n = 130,000);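 active means signal ratio slope over the read window, or its plate-corrected B-score, at least 3 SD from the plate mean, either direction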;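 further: B-score of the F/F0 ratio slope over 7 to 12 s after thallium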
Target sequence (P48048 whole entry, looked up): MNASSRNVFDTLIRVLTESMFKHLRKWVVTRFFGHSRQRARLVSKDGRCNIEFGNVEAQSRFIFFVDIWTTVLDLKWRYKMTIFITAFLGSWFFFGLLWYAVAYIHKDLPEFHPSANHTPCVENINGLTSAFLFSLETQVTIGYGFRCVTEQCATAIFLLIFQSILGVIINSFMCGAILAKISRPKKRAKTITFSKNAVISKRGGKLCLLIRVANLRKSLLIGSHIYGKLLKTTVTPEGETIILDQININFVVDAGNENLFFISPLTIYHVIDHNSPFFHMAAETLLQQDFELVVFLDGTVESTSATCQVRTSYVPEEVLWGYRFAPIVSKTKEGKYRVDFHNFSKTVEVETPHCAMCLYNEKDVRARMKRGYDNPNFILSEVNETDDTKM
ROMK retest: ROMK channel modulator hit retest, confirmation, cell-based, thallium flux, duplicate, resupplied hits; shares compounds with ROMK mod; fluorescence ratio; active compounds read low; normalized thallium flux (F/F0 slope) at 10 µM; actives 54% (n = 3,000); AID 1917, 2009;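 active means Flux at 10 µM at least 3 SD below or above vehicle control mean in one or both replicates; inconclusive means no clear call, values can overlap the other calls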
Hits are given with their value; - = inactive; ? = inconclusive; . = no result shown.

SMILES | Biofilm kill mix | Pf gamet viab | ROMK mod | ROMK retest
Cc1ccc(NC(=S)NNC(=O)c2ccc(N3CCOCC3)c([N+](=O)[O-])c2)cc1C | - | - | - | .
O=C1c2ccccc2S(=O)(=O)c2cc(N3CCC4(CC3)OCCO4)ccc21 | . | - | . | .
CCN(CC)C(=O)C1CCCN(c2ccc([N+](=O)[O-])cc2/C=N/NC(=O)c2ccc([N+](=O)[O-])cc2)C1 (stereo not drawn) | . | . | . | ?
O=C(NCc1n[nH]c(=S)n1-c1ccc(Br)cc1)c1ccc(S(=O)(=O)N2CCOCC2)cc1 | - | - | - | .
CCCCCCCCCC[n+]1cccc2c3ccccc3ccc21 | - | - | . | 0.035
CCOc1cc(C2C(C#N)=C(N)OC(C)=C2C(C)=O)c(Br)c(Br)c1OC(C)C (stereo not drawn) | - | . | -3.6 | -
COc1ccc(/C=C2\SC(=S)N(CC3CCCO3)C2=O)cc1 (stereo not drawn) | - | - | - | .
COc1ccc(/C=C/c2cc(C(F)(F)F)on2)cc1 | - | - | . | .
C/C(=C\c1ccc2c(c1)OCO2)C1Nc2cccc3cccc(c23)N1 | . | - | . | .
O=C1CCN(CCCc2ccccc2)CCN1[C@H](CO)Cc1ccccc1 | . | - | . | .
COc1ccc(CCn2c(NN=C(C)C)nc3c2c(=O)[nH]c(=O)n3C)cc1 | - | - | . | .
CC1(C)CC(=O)C2=C(C1)OC1OC(=O)CC21C (stereo not drawn) | - | - | 1.4 | -
CCn1c(=O)[nH]c(=O)c2c(N)c(C(=O)c3ccccc3OC)sc21 | - | - | 3.7 | -
Cc1cc(N2CCN(c3ccc([N+](=O)[O-])c4cccnc34)CC2)c2ccccc2n1 | - | . | -2.6 | 0.062
CC(C)COC(=O)NC1c2ccccc2Oc2ccccc21 | - | - | - | .
CC(C)(C)N(NC(=O)Nc1ccc(Cl)c(Cl)c1)C(=O)c1ccccc1 | . | . | . | -
N#C/C(=C\c1ccc(Cl)cc1)c1n[nH]c(Cn2cncn2)n1 | . | . | -4.1 | 0.047
Cc1nnsc1C(=O)NC1CCCCC1 | . | - | . | .
O=C(/C=C/c1ccccc1)CC(O)(c1ccccc1)C(F)(F)F (stereo not drawn) | . | . | -4.8 | 0.052
OCCN1CCN(C(=S)Nc2cccc(C(F)(F)F)c2)CC1 | - | - | . | .
COc1ccc(-n2nnnc2-c2ccccc2)cc1 | . | . | - | .
Cc1ccc(C2C3=C(CC(C)(C)CC3=O)OC3=C2C(=O)CC(C)(C)C3)cc1 | - | - | - | .
CCc1nn(C)c2c(=O)c(=O)c2n(C)[nH]1 | - | - | - | .
CCC1(CC)Cc2ccccc2-c2nc(NCCCO)[nH]c(=O)c21 | - | . | - | .
Cc1cc(C)n(-c2ccc(S(=O)(=O)N3CCOCC3)cc2[N+](=O)[O-])n1 | - | - | . | .
SMILES | Biofilm kill mix | Pf gamet viab | ROMK mod | ROMK retest
CCC(C)(C)NC(=O)C(c1cccc(OC)c1OC)N(CCC(C)C)C(=O)CCC(=O)Nc1cc(C)on1 (stereo not drawn) | - | - | -2.5 | 0.063
O=C1C(Cl)=C(N2CCC(C(=O)O)CC2)C(=O)c2ccccc21 | - | . | . | .
CN(C(=O)COC(=O)c1ccc([N+](=O)[O-])cc1)c1ccccc1 | - | - | - | .
Cc1oc(-c2ccc(Cl)cc2)cc1C(=O)/C(C#N)=C/Nc1ccccc1 | - | - | . | .
CCCCCCCC[n+]1cccc2c3ccccc3ccc21 | - | - | . | 0.052
c1ccc2c(c1)OCCOCCOCCOCCOCCOc1ccccc1OCCOCCOCCO2 | - | . | -4.8 | 0.042
CCS(=O)(=O)c1nc(S(=O)(=O)c2ccc(C)cc2)c(NCCCN(C)C)s1 | - | - | - | .
CCCCNC(=O)c1cn(-c2ccc(OCC)cc2)c(=O)c2cc(OC)c(OC)cc12 | . | - | - | .
Cc1cc(/C=C2\Sc3ccccc3N2C)cc(C)[n+]1CC1CCCO1 (stereo not drawn) | - | - | -4.8 | 0.028
CC(=O)Nc1ccc(NC(=O)c2cc(-c3ccccc3)nc3ccccc23)cc1 | . | - | . | .
N#C/C(=C\c1ccc(-c2ccc(C(=O)O)cc2)o1)C(=O)NCC1CCCO1 (stereo not drawn) | - | . | - | .
COC(=O)C(=C/C=C/N1CCOCC1)C(=O)OC | - | . | . | .
O=C(NC1CCCCC1)C(c1ccc(F)cc1)N(Cc1ccco1)C(=O)Cn1nnc2ccccc21 (stereo not drawn) | . | - | - | .
N#C/C(=N\Nc1ccccc1[N+](=O)[O-])C(=N)N1CCCCC1 | - | - | - | .
CCOCCCNC(=O)/C(C#N)=C/c1ccc(Cl)c([N+](=O)[O-])c1 | - | - | -4.2 | 0.033
COc1cc(/C=C2\C(C)=C(C#N)c3nc(N)c(C#N)c(C)c32)ccc1OCC(=O)O | - | - | - | .
CCOC(=O)/C=c1\s/c(=C\c2ccccc2C)c(=O)n1CC(=O)NCc1ccc2c(c1)OCO2 | - | - | . | .
COc1ccc(OC)c(NC(=O)C2CCN(Cc3cnn(-c4ccccc4)c3-n3cccc3)CC2)c1 | . | - | - | .
COc1ccc(/C=N/OCC(=O)Nc2nc3ccccc3s2)cc1 | - | - | - | .
Cc1c(NC(=O)/C(C#N)=C/c2ccc(-c3ccccc3Cl)o2)c(=O)n(-c2ccccc2)n1C | - | . | . | 0.0558
CCOC(=O)c1c(-c2ccccc2)oc2ccc(OCC)cc12 | - | - | - | .
COc1ccc(N2C(=O)CC(Sc3ccccc3C(=O)O)C2=O)c([N+](=O)[O-])c1 (stereo not drawn) | - | - | . | .
CC(C)(C)NC(=O)Cn1c(Cl)nc2ccccc21 | - | - | - | .
CCOc1ccc2[nH]c(=O)c(CN(Cc3ccco3)C(CC)c3nnnn3Cc3ccccc3)cc2c1 (stereo not drawn) | . | - | . | -
Cn1c(SCc2ccccn2)nc2c1c(=O)[nH]c(=O)n2C | - | . | . | .
SMILES | Biofilm kill mix | Pf gamet viab | ROMK mod | ROMK retest
COC(=O)CCn1c(C)cc(C(=O)COc2ccccc2C(N)=O)c1C | - | - | -5.4 | ?
CCOC(=O)N1CCN(S(=O)(=O)c2ccc3c(c2)OCC(=O)N3)CC1 | . | . | -2.5 | 0.058
CCOC(=O)N1CCN(S(=O)(=O)c2ccc(OCC)c(C)c2)CC1 | . | - | - | .
O=C1CC(C(=O)O)S/C(=N\N=C\c2ccc(Br)cc2)N1 (stereo not drawn) | - | - | - | .
Cn1cnc2c(N3CCCCC3)nccc21 | . | - | . | .
Cc1ccc(/C=C/C(=O)N(Cc2cccs2)C2CCS(=O)(=O)C2)cc1 (stereo not drawn) | - | - | . | .
O=C(Cc1ccc(Cl)cc1)Nc1ccc(CN2CCCCC2)cc1 | - | - | . | .
COc1ccc(N(C(=O)/C=C/C(=O)Nc2cc(C)on2)C(C(=O)NC2CCCC2)c2ccccc2C)cc1 (stereo not drawn) | - | - | -6.44 | 0.0575
Cc1ccc2nc(NC(=O)C(NS(=O)(=O)c3cccc4nsnc34)C(C)C)sc2c1 (stereo not drawn) | . | . | . | 0.062
Cn1nc(-c2ccc(Cl)cc2)c2cc(C(=O)NCCCN3CCCC3)sc21 | . | . | . | 0.059
